This is an account of results in ChEMBL document CHEMBL2321797 (J Med Chem, 2013).

Calls of active or inactive are those of the source. No cut-off for these calls is given here.

Assay [1] is described as follows: (§1) Inhibition of HIV1 Envelope glycoprotein-mediated cell-cell fusion expressed in human HL2/3 cells coincubated with human TZM-b1 cells after 6 to 8 hrs by luciferase assay. Particulars: Human immunodeficiency virus 1, TZM-b1. It is filed as cell-based.
The subject of a further assay is TZM-b1. The description is as §1. Particulars: Human immunodeficiency virus 1. The assay is classed as cell-based.
The test system of assay [2] is Human immunodeficiency virus 1. Description: Antiviral activity against Human immunodeficiency virus 1 assessed as inhibition of viral replication. The assay is classed as functional, organism-based. A digest of the protocol:
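NL4-3 mutant panel (D36G T20-sensitive; five T20-resistant NHR variants) infecting MT-2 cells with peptides at graded concentrations. p24 measured by ELISA on day 4. Run in triplicate as mean ± SD; IC50 and fold change vs D36G.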

For orientation: IC50 means the concentration that gives 50% inhibition. Turning to `Cc1ccc(C)n1-c1ccc(C(=O)O)c(OCC(=O)O)c1`, in assay [1], the half-inhibitory concentration (IC50) was more than 100 µM.

`Cc1cc(C(=O)O)c(C)n1-c1ccc(O)c(C(=O)O)c1`: in the assay with TZM-b1, the inhibition entry is “inactive”. For orientation: EC50 means the concentration giving half of the maximal effect. Take `Cc1ccc(C)n1-c1ccc(O)c(C(=O)O)c1`: the concentration giving a half-maximal response (EC50) in assay [2] is 690 nM.

Turning to `Cc1cc(C(=O)O)c(C)n1-c1ccc(C(=O)O)c(O)c1`, the inhibition entry with TZM-b1 is “inactive”. On to `Cc1ccc(C)n1-c1ccc(OCC(=O)O)c(C(=O)O)c1`, for which the half-maximal inhibitory concentration (IC50) in assay [1] is more than 100 µM.
